{
  "source": "ChEMBL document CHEMBL1154352",
  "about": "“Toll-like receptor 7 selective synthetic oligoribonucleotide agonists: synthesis and structure-activity relationship studies” (J Med Chem, 2009)",
  "key": {"[1]": {"biological_target": "T1, Toll-like receptor 7 (Homo sapiens) (UniProt Q9NYK1)", "T1 sequence (whole entry)": "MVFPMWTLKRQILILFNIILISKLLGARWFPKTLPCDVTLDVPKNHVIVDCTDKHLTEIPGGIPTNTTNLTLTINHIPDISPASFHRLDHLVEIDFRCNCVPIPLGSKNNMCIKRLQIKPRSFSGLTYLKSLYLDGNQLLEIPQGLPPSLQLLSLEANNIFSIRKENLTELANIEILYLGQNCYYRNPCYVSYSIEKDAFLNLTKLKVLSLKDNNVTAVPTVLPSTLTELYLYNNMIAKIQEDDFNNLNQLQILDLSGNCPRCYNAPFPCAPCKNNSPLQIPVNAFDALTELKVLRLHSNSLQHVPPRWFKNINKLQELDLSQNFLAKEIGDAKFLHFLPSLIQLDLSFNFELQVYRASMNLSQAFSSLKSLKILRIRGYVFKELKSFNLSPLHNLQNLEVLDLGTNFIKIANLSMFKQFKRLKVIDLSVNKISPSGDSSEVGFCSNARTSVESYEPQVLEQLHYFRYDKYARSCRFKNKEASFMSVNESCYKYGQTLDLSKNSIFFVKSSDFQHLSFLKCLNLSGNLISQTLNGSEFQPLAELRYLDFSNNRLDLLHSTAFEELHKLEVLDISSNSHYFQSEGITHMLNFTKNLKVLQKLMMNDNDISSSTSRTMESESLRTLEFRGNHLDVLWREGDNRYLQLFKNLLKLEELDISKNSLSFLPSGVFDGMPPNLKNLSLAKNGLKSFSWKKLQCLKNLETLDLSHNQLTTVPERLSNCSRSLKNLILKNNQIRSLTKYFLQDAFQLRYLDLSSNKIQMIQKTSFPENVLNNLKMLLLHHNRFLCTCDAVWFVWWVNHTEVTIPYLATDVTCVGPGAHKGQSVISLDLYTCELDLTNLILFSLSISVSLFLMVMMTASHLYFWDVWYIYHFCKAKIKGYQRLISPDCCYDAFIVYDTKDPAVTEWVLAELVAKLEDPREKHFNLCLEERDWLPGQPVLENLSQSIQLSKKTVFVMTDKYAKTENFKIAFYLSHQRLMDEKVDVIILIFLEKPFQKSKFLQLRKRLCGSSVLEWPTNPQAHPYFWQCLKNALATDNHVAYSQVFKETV", "assay": "Activation of human TLR7 expressed in HEK293XL assessed as fold induction of NF-kappaB activity at 50 ug/ml after 18 hrs by reporter gene assay relative to control", "how_it_was_run": "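HEK293 cells stably expressing human TLR7 or TLR8, transiently transfected with SEAP reporter plasmid; medium replaced, SIMRA compounds added, 18 h incubation. Supernatant SEAP measured by QuantiBlue; expressed as fold increase in NF-κB activity over PBS control. Tabulated data at 50 μg/mL, representative of three independent experiments.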"}, "[2]": {"organism": "Homo sapiens", "assay": "Immunostimulatory activity in human mDC assessed as induction of IL6 at 100 ug/ml after 24 hrs", "assay_type": "functional", "how_it_was_run": "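Human mDCs isolated from PBMCs by CD19+ B-cell depletion then BDCA1 positive selection; plated at 1 × 10^6 cells/mL, compounds in PBS, 37 °C for 24 h; supernatant cytokines by human Luminex multiplex. Representative of four independent experiments.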"}, "[3]": {"test_system": "PBMC", "assay": "Immunomodulatory activity in human PBMC assessed as induction of MCP1 at 50 ug/ml after 24 hrs", "assay_type": "functional, cell-based", "how_it_was_run": "(§1)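 Human PBMCs plated at 5 × 10^6 cells/mL; compounds dissolved in PBS added at various concentrations, 37 °C for 24 h. Supernatant cytokines/chemokines quantified with human Luminex multiplex kit.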"}, "[4]": {"organism": "Homo sapiens", "assay": "Immunostimulatory activity in human pDC assessed as induction of IP10 at 100 ug/ml after 24 hrs", "assay_type": "functional", "how_it_was_run": "(§2)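 Human pDCs plated at 1 × 10^6 cells/mL; compounds in PBS added, 37 °C for 24 h; supernatant cytokines/chemokines by human Luminex multiplex kit.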"}, "[5]": {"organism": "Homo sapiens", "assay": "Immunostimulatory activity in human pDC assessed as induction of IFNalpha at 100 ug/ml after 24 hrs", "assay_type": "functional", "how_it_was_run": "as §2"}, "[6]": {"test_system": "PBMC", "assay": "Immunomodulatory activity in human PBMC assessed as induction of IL1-beta at 50 ug/ml after 24 hrs", "assay_type": "functional, cell-based", "how_it_was_run": "as §1"}, "[7]": {"test_system": "PBMC", "assay": "Immunomodulatory activity in human PBMC assessed as induction of TNFalpha at 100 ug/ml after 24 hrs", "assay_type": "functional, cell-based", "how_it_was_run": "as §1"}, "[8]": {"test_system": "PBMC", "assay": "Immunomodulatory activity in human PBMC assessed as induction of IL6 at 50 ug/ml after 24 hrs", "assay_type": "functional, cell-based", "how_it_was_run": "as §1"}, "[9]": {"organism": "Homo sapiens", "assay": "Immunostimulatory activity in human pDC assessed as induction of IL6 at 100 ug/ml after 24 hrs", "assay_type": "functional", "how_it_was_run": "as §2"}, "[10]": {"test_system": "PBMC", "assay": "Immunomodulatory activity in human PBMC assessed as induction of IL12 at 50 ug/ml after 24 hrs", "assay_type": "functional, cell-based", "how_it_was_run": "as §1"}, "[11]": {"biological_target": "T2, Toll-like receptor 9 (Mus musculus) (UniProt Q9EQU3)", "T2 sequence (whole entry)": "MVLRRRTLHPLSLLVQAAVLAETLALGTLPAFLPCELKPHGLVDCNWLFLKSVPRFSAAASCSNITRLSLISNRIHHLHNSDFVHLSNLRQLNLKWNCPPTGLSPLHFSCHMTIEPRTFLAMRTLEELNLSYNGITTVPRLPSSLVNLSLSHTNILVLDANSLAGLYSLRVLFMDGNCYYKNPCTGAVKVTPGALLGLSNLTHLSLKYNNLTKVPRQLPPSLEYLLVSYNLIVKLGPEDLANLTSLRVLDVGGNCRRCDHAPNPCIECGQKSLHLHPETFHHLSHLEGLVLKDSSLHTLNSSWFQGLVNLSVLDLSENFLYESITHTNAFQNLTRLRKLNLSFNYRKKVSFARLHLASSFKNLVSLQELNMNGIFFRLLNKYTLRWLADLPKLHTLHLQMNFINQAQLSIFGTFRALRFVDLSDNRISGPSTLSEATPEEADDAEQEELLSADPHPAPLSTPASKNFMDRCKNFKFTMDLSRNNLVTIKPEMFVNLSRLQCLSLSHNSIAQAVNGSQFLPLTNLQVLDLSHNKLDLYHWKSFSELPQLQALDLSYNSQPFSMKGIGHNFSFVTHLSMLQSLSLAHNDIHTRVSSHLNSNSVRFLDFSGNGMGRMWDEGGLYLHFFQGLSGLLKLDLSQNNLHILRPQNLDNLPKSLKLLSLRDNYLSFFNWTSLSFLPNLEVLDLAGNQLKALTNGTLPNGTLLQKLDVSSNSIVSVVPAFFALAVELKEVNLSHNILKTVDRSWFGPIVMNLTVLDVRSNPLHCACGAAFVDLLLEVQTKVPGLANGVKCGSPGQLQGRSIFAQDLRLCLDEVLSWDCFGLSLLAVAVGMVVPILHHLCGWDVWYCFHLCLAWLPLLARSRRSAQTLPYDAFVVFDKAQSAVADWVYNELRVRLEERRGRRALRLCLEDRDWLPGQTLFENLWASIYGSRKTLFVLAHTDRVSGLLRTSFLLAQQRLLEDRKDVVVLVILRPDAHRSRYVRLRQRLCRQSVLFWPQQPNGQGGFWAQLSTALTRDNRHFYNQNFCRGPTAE", "assay": "Activation of mouse TLR9 expressed in HEK293 assessed as induction of NF-kappaB activity reporter gene assay", "assay_type": "cell-based"}},
  "note": "Active and inactive are the calls of the source. The calls are words filed in the database; no cut-off is given here.",
  "data": [
    {"smiles": "Nc1ccn([C@@H]2O[C@H](COP(=O)(S)O[C@H]3[C@@H](O)[C@H](n4cnc5c(N)ncnc54)O[C@@H]3COP(=O)(S)O[C@H]3[C@@H](O)[C@H](n4ccc5c(=O)[nH]c(N)nc54)O[C@@H]3COP(=O)(S)O[C@H]3[C@@H](O)[C@H](n4ccc(=O)[nH]c4=O)O[C@@H]3COP(=O)(S)O[C@H]3[C@@H](O)[C@H](n4ccc5c(=O)[nH]c(N)nc54)O[C@@H]3COP(=O)(S)O[C@H]3[C@@H](O)[C@H](n4cnc5c(N)ncnc54)O[C@@H]3COP(=O)(S)O[C@H]3[C@@H](O)[C@H](n4cnc5c(N)ncnc54)O[C@@H]3CO)[C@@H](OP(=O)(S)OC[C@H]3O[C@@H](n4ccc5c(=O)[nH]c(N)nc54)[C@H](O)[C@@H]3OP(=O)(S)OC[C@H]3O[C@@H](n4cnc5c(N)ncnc54)[C@H](O)[C@@H]3OP(=O)(S)OC[C@H]3O[C@@H](n4ccc(=O)[nH]c4=O)[C@H](O)[C@@H]3OP(=O)(S)OC[C@H]3O[C@@H](n4ccc(=O)[nH]c4=O)[C@H](O)[C@@H]3OP(=O)(S)OCC(O)COP(=O)(S)O[C@H]3[C@@H](O)[C@H](n4ccc(=O)[nH]c4=O)O[C@@H]3COP(=O)(S)O[C@H]3[C@@H](O)[C@H](n4ccc(=O)[nH]c4=O)O[C@@H]3COP(=O)(S)O[C@H]3[C@@H](O)[C@H](n4cnc5c(N)ncnc54)O[C@@H]3COP(=O)(S)O[C@H]3[C@@H](O)[C@H](n4ccc5c(=O)[nH]c(N)nc54)O[C@@H]3COP(=O)(S)O[C@H]3[C@@H](O)[C@H](n4ccc(N)nc4=O)O[C@@H]3COP(=O)(S)O[C@H]3[C@@H](O)[C@H](n4cnc5c(N)ncnc54)O[C@@H]3COP(=O)(S)O[C@H]3[C@@H](O)[C@H](n4ccc5c(=O)[nH]c(N)nc54)O[C@@H]3COP(=O)(S)O[C@H]3[C@@H](O)[C@H](n4ccc(=O)[nH]c4=O)O[C@@H]3COP(=O)(S)O[C@H]3[C@@H](O)[C@H](n4ccc5c(=O)[nH]c(N)nc54)O[C@@H]3COP(=O)(S)O[C@H]3[C@@H](O)[C@H](n4cnc5c(N)ncnc54)O[C@@H]3COP(=O)(S)O[C@H]3[C@@H](O)[C@H](n4cnc5c(N)ncnc54)O[C@@H]3CO)[C@H]2O)c(=O)n1", "note": "(stereo partly specified)", "values": [
      {"measurement": "fold change (FC)", "setting": "[1]", "value": 17.5},
      {"measurement": "Activity", "setting": "[2]", "value": "Active"},
      {"measurement": "Activity", "setting": "[3]", "value": 46700, "unit": "pg/mL"},
      {"measurement": "Activity", "setting": "[4]", "value": "Active"},
      {"measurement": "Activity", "setting": "[5]", "value": "Active"},
      {"measurement": "Activity", "setting": "[6]", "value": 123, "unit": "pg/mL"},
      {"measurement": "Activity", "setting": "[7]", "value": 15.7, "unit": "pg/mL"},
      {"measurement": "Activity", "setting": "[8]", "value": 1900, "unit": "pg/mL"},
      {"measurement": "Activity", "setting": "[9]", "value": "Active"},
      {"measurement": "Activity", "setting": "[10]", "value": 174, "unit": "pg/mL"},
      {"measurement": "Activity", "setting": "[11]", "value": "inactive"}
    ]}
  ]
}
